B1: tRNA (parent)
chain: GUUCCGUUGGCGUAAUGGUAACGCGUCUCCCUCCUAAGGAGAAGACUGCGGGUUCGAGUCCCGUACGGAACG

Variants of: B1
Assay: yeast fitness, log relative to wild type (ln ratio); higher = fitter; tRNA-Arg(CCU), competitive growth, 37 C, 1 M NaCl
Outline: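 Genotype fitness is expressed as the natural log of its generations over those of the wild type. Each pool of the tRNA-Arg(CCU) variant library, carried on a HIS3 centromeric plasmid in BY4742 lacking the chromosomal gene, came from one of two independent transformations and grew 4 generations in SC-HIS at 30 °C before ~6.5 generations (~26.5 h) in SC-HIS 1M NaCl at 37 °C. Generation numbers used OD-scaled log2 output/input frequencies from 125 bp paired-end Illumina sequencing, combined across replicates by inverse-variance weighting.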

Row | Variant | yeast fitness (ln)
1 | GUUCCUUUGGCGUAAUGGUAACGCGUCUCCCUCCUAAGGAGAAGAUUGCGGGUUCGAGUCCCGUAUGGAGUG [G6U C46U C66U A70G C71U] | -0.138
2 | GGUCCAUUGGCGUAAUGGUAACGCGUCUCCCUCCUAAGGAGAAGACUGCGGGUUCGAGUCCCGUAUGGAACG [U2G G6A C66U] | -0.0956
3 | GCUCCAUUGGCGUAAUGGUAACGCGUCUCCCUCCUAAGGAGACGAUUGCGGGUUCGAGUCCCGUAUGGAGUG [U2C G6A A43C C46U C66U A70G C71U] | -0.0112
4 | GGUCCAUUGGCGUAAUGGUAACGCGUCUCCCUCCUAAGGAGACGACUGCGGGUUCGAGUCCCGUAUGGAACG [U2G G6A A43C C66U] | -0.0762
5 | GCUCCGUUGGCGUAAUGGUAACGCGUUUCCCUCCUAAGGAGACGAUUGCGGGUUCGAGUCCCGUACGGAAUG [U2C C27U A43C C46U C71U] | -0.0612
6 | AGUCCUUUGGCGUAAUGGUAACGCGUCUCCCUCCUAAGGAGACGACUGCGGGUUCGAGUCCCGUACGGGAUG [G1A U2G G6U A43C A69G C71U] | -0.537
7 | GGUCCUUUGGCGUAAUGGUAACGCGUCUCCCUCCUAAGGAGACGAUUGCGGGUUCGAGUCCCGUAUGGGUUG [U2G G6U A43C C46U C66U A69G A70U C71U] | -0.4
8 | GUUCCAUUGGCGUAAUGGUAACGCGUCUCCCUCCUAAGGAGACGAUUGCGGGUUCGAGUCCCGUAAGGAGCG [G6A A43C C46U C66A A70G] | -0.144
9 | AGUCCGUUGGCGUAAUGGUAACGCGUCUCCCUCCUAAGGAGAAGACUGCGGGUUCGAGUCCCGUAUGGAGCG [G1A U2G C66U A70G] | -0.161
10 | AUUCCUUUGGCGUAAUGGUAACGCGUCUCCCUCCUAAGGAGACGAUUGCGGGUUCGAGUCCCGUAUGGGUCG [G1A G6U A43C C46U C66U A69G A70U] | -0.305
11 | ACUCCUUUGGCGUAAUGGUAACGCGUCUCCCUCCUAAGGAGAAGAUUGCGGGUUCGAGUCCCGUACGGAUCG [G1A U2C G6U C46U A70U] | -0.0682
12 | AGUCCGUUGGCGUAAUGGUAACGCGUUUCCCUCCUAAGGAGAAGACUGCGGGUUCGAGUCCCGUAUGGAGCG [G1A U2G C27U C66U A70G] | -0.194
13 | GCUCCUUUGGCGUAAUGGUAACGCGUUUCCCUCCUAAGGAGACGACUGCGGGUUCGAGUCCCGUAUGGAAUG [U2C G6U C27U A43C C66U C71U] | -0.338
14 | AUUCCGUUGGCGUAAUGGUAACGCGUUUCCCUCCUAAGGAGAAGAUUGCGGGUUCGAGUCCCGUACGGGGUG [G1A C27U C46U A69G A70G C71U] | -0.16
15 | GGUCCAUUGGCGUAAUGGUAACGCGUUUCCCUCCUAAGGAGAAGAUUGCGGGUUCGAGUCCCGUAAGGGAUG [U2G G6A C27U C46U C66A A69G C71U] | -0.325
16 | GCUCCAUUGGCGUAAUGGUAACGCGUCUCCCUCCUAAGGAGACGAUUGCGGGUUCGAGUCCCGUAUGGGUCG [U2C G6A A43C C46U C66U A69G A70U] | -0.3
17 | GCUCCGUUGGCGUAAUGGUAACGCGUCUCCCUCCUAAGGAGAAGACUGCGGGUUCGAGUCCCGUACGGGUCG [U2C A69G A70U] | -0.117
18 | AUUCCAUUGGCGUAAUGGUAACGCGUCUCCCUCCUAAGGAGACGAUUGCGGGUUCGAGUCCCGUAUGGAGUG [G1A G6A A43C C46U C66U A70G C71U] | -0.338
19 | GUUCCGUUGGCGUAAUGGUAACGCGUCUCCCUCCUAAGGAGAAGAUUGCGGGUUCGAGUCCCGUACGGGUCG [C46U A69G A70U] | -0.0401

Row | Variant | yeast fitness (ln)
20 | GGUCCUUUGGCGUAAUGGUAACGCGUUUCCCUCCUAAGGAGAAGACUGCGGGUUCGAGUCCCGUAUGGGGCG [U2G G6U C27U C66U A69G A70G] | -0.375
21 | GCUCCUUUGGCGUAAUGGUAACGCGUUUCCCUCCUAAGGAGACGAUUGCGGGUUCGAGUCCCGUAUGGGUUG [U2C G6U C27U A43C C46U C66U A69G A70U C71U] | -0.391
22 | AUUCCUUUGGCGUAAUGGUAACGCGUCUCCCUCCUAAGGAGACGAUUGCGGGUUCGAGUCCCGUACGGAACG [G1A G6U A43C C46U] | -0.155
23 | GCUCCAUUGGCGUAAUGGUAACGCGUUUCCCUCCUAAGGAGAAGACUGCGGGUUCGAGUCCCGUACGGGGUG [U2C G6A C27U A69G A70G C71U] | -0.216
24 | AGUCCGUUGGCGUAAUGGUAACGCGUUUCCCUCCUAAGGAGACGACUGCGGGUUCGAGUCCCGUAAGGGGCG [G1A U2G C27U A43C C66A A69G A70G] | -0.27
25 | GGUCCGUUGGCGUAAUGGUAACGCGUUUCCCUCCUAAGGAGACGAUUGCGGGUUCGAGUCCCGUAUGGGGUG [U2G C27U A43C C46U C66U A69G A70G C71U] | -0.249
26 | GGUCCGUUGGCGUAAUGGUAACGCGUUUCCCUCCUAAGGAGAAGAUUGCGGGUUCGAGUCCCGUAUGGGUCG [U2G C27U C46U C66U A69G A70U] | -0.392
27 | GGUCCAUUGGCGUAAUGGUAACGCGUUUCCCUCCUAAGGAGAAGAUUGCGGGUUCGAGUCCCGUACGGGUCG [U2G G6A C27U C46U A69G A70U] | -0.133
28 | ACUCCAUUGGCGUAAUGGUAACGCGUCUCCCUCCUAAGGAGAAGACUGCGGGUUCGAGUCCCGUAUGGGGUG [G1A U2C G6A C66U A69G A70G C71U] | -0.0247
29 | GUUCCGUUGGCGUAAUGGUAACGCGUCUCCCUCCUAAGGAGACGAUUGCGGGUUCGAGUCCCGUAAGGGUUG [A43C C46U C66A A69G A70U C71U] | -0.341
30 | GUUCCGUUGGCGUAAUGGUAACGCGUUUCCCUCCUAAGGAGAAGAUUGCGGGUUCGAGUCCCGUAAGGAUCG [C27U C46U C66A A70U] | -0.0577
31 | GCUCCUUUGGCGUAAUGGUAACGCGUCUCCCUCCUAAGGAGAAGACUGCGGGUUCGAGUCCCGUAUGGGGCG [U2C G6U C66U A69G A70G] | -0.103
32 | ACUCCUUUGGCGUAAUGGUAACGCGUUUCCCUCCUAAGGAGAAGACUGCGGGUUCGAGUCCCGUAUGGGUCG [G1A U2C G6U C27U C66U A69G A70U] | -0.245
33 | AUUCCAUUGGCGUAAUGGUAACGCGUCUCCCUCCUAAGGAGACGACUGCGGGUUCGAGUCCCGUAUGGAGCG [G1A G6A A43C C66U A70G] | -0.213
34 | GCUCCUUUGGCGUAAUGGUAACGCGUCUCCCUCCUAAGGAGACGAUUGCGGGUUCGAGUCCCGUAUGGGUUG [U2C G6U A43C C46U C66U A69G A70U C71U] | -0.471
35 | GGUCCAUUGGCGUAAUGGUAACGCGUUUCCCUCCUAAGGAGACGACUGCGGGUUCGAGUCCCGUAAGGAUUG [U2G G6A C27U A43C C66A A70U C71U] | -0.473
36 | GCUCCAUUGGCGUAAUGGUAACGCGUUUCCCUCCUAAGGAGAAGACUGCGGGUUCGAGUCCCGUACGGGGCG [U2C G6A C27U A69G A70G] | -0.252
37 | GGUCCUUUGGCGUAAUGGUAACGCGUCUCCCUCCUAAGGAGAAGAUUGCGGGUUCGAGUCCCGUAUGGGUUG [U2G G6U C46U C66U A69G A70U C71U] | -0.39
38 | GCUCCGUUGGCGUAAUGGUAACGCGUCUCCCUCCUAAGGAGAAGAUUGCGGGUUCGAGUCCCGUACGGGUUG [U2C C46U A69G A70U C71U] | -0.169
